Most compounds without a hit are left out; they make up all but 3.5% or so of the library.
MrgX1 allo act – human MrgX1 positive allosteric modulation, primary screen | Q96LB2 | MrgX1-HEK293, Fluo-4 calcium flux, FDSS; active compounds read high | B-score at 10 µM | hit rate 0.63% among 310,000 | AID 588675;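 active = plate-corrected calcium response at least 3 library SD above typical, normal starting fluorescence, not activating the receptor alone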;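 also: compound read alongside a low EC10 to EC30 dose of BAM8-22 agonist; peak minus trough fluorescence over baseline measured at the second addition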
Target sequence (Q96LB2 whole entry, looked up): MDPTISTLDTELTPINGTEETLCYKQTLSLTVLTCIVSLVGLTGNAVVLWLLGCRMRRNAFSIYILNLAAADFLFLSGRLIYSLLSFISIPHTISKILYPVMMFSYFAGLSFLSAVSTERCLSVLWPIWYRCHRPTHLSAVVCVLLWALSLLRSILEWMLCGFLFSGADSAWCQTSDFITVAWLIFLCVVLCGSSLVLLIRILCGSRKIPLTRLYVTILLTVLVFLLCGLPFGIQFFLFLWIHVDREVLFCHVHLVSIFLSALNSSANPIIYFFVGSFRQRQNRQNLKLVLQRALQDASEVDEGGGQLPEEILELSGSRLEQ
MrgX1 antagonist – antagonists of human MrgX1 receptor; MRGX1-HEK293 calcium flux, Fluo-4, BAM8-22 antagonism; active compounds read low; B-score at 10 µM; hit rate 1.3% among 310,000;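 active = calcium-response B-score plate-corrected more than 3 library SD below zero, starting fluorescence within 5 deviations, no agonist response on first addition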;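 also: peak minus trough fluorescence over baseline after final BAM8-22 challenge near maximal dose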
MrgX1 ag – human MrgX1 receptor agonism, primary screen; MrgX1-HEK293 cells, Fluo-4 calcium fluorescence, agonist mode; active compounds read high; B-score at 10 µM; hit rate 0.44% among 310,000; AID 588627;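 active = calcium response B-score plate-corrected fluorescence ratio at least 3 library SD, with starting fluorescence B-score inside 5 SD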
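times = overnight plating, then 30 min 37 °C plus 30 min room-temperature dye loading | assay system = stable human MrgX1 HEK293 cell line | input = fifteen thousand cells per well | signal = kinetic calcium dye fluorescence, Fluo-4 NW | dosing = compound delivered in addition one of three | read-out = B-scored fluorescence response ratio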
RGS4 block – human RGS4 inhibition. HEK293 M3R/RGS4 inducible, Fluo-4 calcium flux; active compounds read high; triggered by carbachol at its EC20. B-score at 10 µM. hit rate 0.45% among 310,000. AID 463165;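 active = B-score, a plate-corrected calcium signal, over three deviations above library mean, with baseline fluorescence within five deviations of library mean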;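 also: RGS4 expression induced by doxycycline in cells with stable M3 receptor; B-score is computed from the integrated fluorescence ratio over baseline after carbachol; higher B-score means a larger calcium signal and so more RGS4 inhibition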
RGS4 act – potentiators or activators of RGS4; HEK293 M3R/inducible RGS4, carbachol calcium flux Fluo4; active compounds read low; hit rate 0.92% among 310,000; B-score at 10 µM;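 active = B-score of the integrated calcium signal more than 4 SD below the library mean, with starting fluorescence not abnormally high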;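 also: negative B-score means reduced calcium response which marks RGS4 activation or potentiation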
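Material: M3R-expressing HEK293 line, RGS4 induced by doxycycline | Schedule: Overnight RGS4 induction, 30 min dye load 37 °C, 20 min compound RT | Measured by: Fluo4 fluorescence kinetic imaging of calcium | Read-out: Integrated calcium ratio converted to B score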
MrgX1 ant reconf – confirmation of human MrgX1 receptor antagonists; shares compounds with MrgX1 antagonist; MrgX1-HEK293, BAM8-22 calcium flux, Fluo-4; active compounds read low; remaining BAM8-22 calcium response % of control (active compounds read low), % at 10 µM; hit rate 19% among 2,300; AID 602420;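 active = remaining agonist calcium response no higher than 100% minus 3 SD of agonist-only control wells, with starting fluorescence near control levels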;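 also: agonist BAM8-22 given at a near maximal EC90 to ECmax level; peak minus minimum fluorescence divided by baseline after agonist addition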
HEK293 Ca flux – counter-screen for MrgX1 antagonists: effect in parental HEK293 cells | shares compounds with MrgX1 antagonist | Fluo-4 calcium fluorescence, FDSS | fluorescence ratio F(max-min)/F0 at 10 µM | hit rate 2% among 4,000 | AID 624111;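 active = duplicate-averaged calcium fluorescence ratio at least three times the standard deviation of buffer wells, a nonspecific response in parental cells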
HEK293 Ca counter – counter-screen for MrgX1 allosteric activators: effect in parental HEK293 cells; parental HEK293 calcium flux, Fluo-4 fluorescence ratio; active compounds read high; hit rate 0.4% among 4,000; fluorescence ratio F(max-min)/F0 at 10 µM; AID 624114; shares compounds with MrgX1 antagonist;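 active = calcium fluorescence ratio, averaged over duplicates, at least 3 SD of the buffer-well ratio, meaning a nonspecific response in receptor-free cells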;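 also: untransfected parental HEK293 lacking MrgX1 used as counterscreen for MrgX1 allosteric activators; fluorescence change taken during the second addition on a kinetic imager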
HEK293 Ca cntr2 – MrgX1 activator counter-screen hit in parental HEK293 cells | shares compounds with MrgX1 antagonist | Fluo-4 calcium fluorescence (FDSS); active compounds read high | fluorescence ratio F(max-min)/F0 at 10 µM | hit rate 8.7% among 4,000 | AID 624115;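 active = calcium fluorescence ratio at least three times the spread of buffer wells, meaning a non-specific response in parental cells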
* hit, by the source's call; i = inactive; . = no result given.

SMILES	MrgX1 allo act	MrgX1 antagonist	MrgX1 ag	RGS4 block	RGS4 act	MrgX1 ant reconf	HEK293 Ca flux	HEK293 Ca counter	HEK293 Ca cntr2
O=C(CSS(=O)(=O)O)N1CCN(C(=O)c2ccoc2)CC1	i	i	i	i	i	.	.	.	.
CCCCOc1ccc(C(C)NC(=O)C2CCCN(S(=O)(=O)CCC)C2)cc1 (configuration not stated)	i	i	i	i	i	.	.	.	.
COc1ccc(/C=C/c2nc(-c3ccccc3O)n[nH]2)cc1	i	i	i	i	i	.	.	.	.
O=C(CCc1nc(-c2cccs2)no1)Nc1cnc2ccccc2c1	i	-5.56*	i	i	i	83.9%*	i	i	i
CN1CCN(CC/C=C2/c3ccccc3Sc3ccc(S(=O)(=O)N(C)C)cc32)CC1	i	i	i	i	i	.	.	.	.
O=C(CNC(=O)c1ccccc1)NCC(=O)OCC(=O)c1ccc(F)cc1	i	-4.85*	i	i	i	i	i	i	i
O=c1cc(C(F)(F)F)[nH]c2ccc(C(F)(F)F)cc12	i	-4.72*	i	i	i	i	i	i	i
O=C(NCCN1CCN(C(=O)Nc2ccccc2)CC1)Nc1ccccc1	i	-6.1*	i	i	i	i	i	i	i
Nc1ncnc2nc(SCC(=O)N3CCN(c4ccccc4)CC3)[nH]c12	i	-4.71*	i	i	i	i	i	i	i
CCOC1=C/C(=C/c2c(N)n3nc(CC(=O)N4CCCCC4)sc3nc2=O)C=CC1=O	i	i	i	i	i	.	.	.	.
COCCn1c(C)cc(C2=NNC(=Nc3ccccc3)SC2)c1C	i	i	i	i	i	.	.	.	.
O=C(O)c1c2c(nc3ccccc13)/C(=C/c1ccc(OC(F)F)cc1)CCC2	i	i	i	i	i	.	.	.	.
O=[N+]([O-])C1C(c2ccccc2)=NOC1c1ccccc1O (configuration not stated)	i	i	i	i	i	.	.	.	.
Nc1c(C(=O)N2CCOCC2)sc2nc(N3CCOCC3)c3c(c12)CCCC3	i	i	i	i	i	.	.	.	.
COc1ccccc1NS(=O)(=O)c1cc(NC(=O)C(C)(C)C)ccc1N1CCOCC1	i	-4.64*	i	i	i	81.7%*	i	i	i
Cc1ccc(S(=O)(=O)c2ccc(Cl)cc2)cc1S(=O)(=O)N(C)CC(=O)O	i	-5.93*	i	i	i	i	i	i	i
Cc1nn(C)c(-c2n[nH]c(=S)n2-c2ccccc2)c1Cl	i	-4.75*	i	i	i	i	i	i	i
CCN(CC)S(=O)(=O)c1ccc(NC(=O)COc2c(OC)cccc2OC)cc1	i	i	i	i	i	.	.	.	.
O=C(NCc1ccc2c(c1)OCO2)c1ccc(Br)cc1	i	i	i	i	i	.	.	.	.
CCn1c(N)nc2ccccc21	i	i	i	i	i	.	.	.	.
CCc1nc2ccc(C(=O)NCc3ccccc3)cc2nc1CC	i	-8.32*	i	i	i	i	i	i	i

Assay outcomes from PubChem.
